V1aR counter: agonists of human V1a receptor, primary screen, counter-screen for OXTR agonist project, fluorescence, CHO-V1R cells; Fluo-8 calcium fluorescence, agonist mode; 0% DMSO, 100% 3 nM vasopressin; Vasopressin V1a receptor (Homo sapiens), P37288; activation, % at 3 µM; hit rate 0.25% among 320,000;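 active = activation above the mean activation of all tested compounds plus 3 SD, per screening run, cut at about 20% in these data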;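 also: signal is peak over basal fluorescence ratio across a 100 second FLIPR read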
Target sequence (P37288 whole entry, looked up): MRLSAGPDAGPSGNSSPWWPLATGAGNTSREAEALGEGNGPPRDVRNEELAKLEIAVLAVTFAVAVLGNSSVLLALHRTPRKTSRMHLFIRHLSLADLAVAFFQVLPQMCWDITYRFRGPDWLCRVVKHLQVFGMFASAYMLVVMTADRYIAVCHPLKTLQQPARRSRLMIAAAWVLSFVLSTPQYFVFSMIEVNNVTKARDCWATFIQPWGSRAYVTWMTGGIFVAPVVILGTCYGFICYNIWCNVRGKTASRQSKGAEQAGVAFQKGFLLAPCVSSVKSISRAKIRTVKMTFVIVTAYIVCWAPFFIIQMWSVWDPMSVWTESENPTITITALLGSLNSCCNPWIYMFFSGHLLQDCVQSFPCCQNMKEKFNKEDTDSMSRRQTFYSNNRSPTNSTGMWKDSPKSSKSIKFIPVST
CRFR2-BP ag: agonists of CRF-BP/CRF-R2 complex, primary screen, cell-based, HEK293, calcium dye fluorescence, uHTS; CRF-binding protein / CRF receptor 2 complex (human); calcium dye fluorescence (FLIPR); percent of saturating CRF peptide response; activation, % at 13.2 µM; hit rate 0.46% among 350,000; AID 588473, 2011;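 active = activation of at least 50%, plus an integration ratio under a set limit after plate pattern correction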
OXTR agonist: human OXTR agonists, primary screen, fluorescence, CHO-OTR cells, Fluo-8 calcium; Fluo-8 calcium fluorescence; normalized: DMSO 0%, oxytocin 100%; activation, % at 3 µM; hit rate 0.32% among 320,000;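 active = activation above the mean of all tested compounds plus 3 SD, cutoff set per screening run, cut at about 20% in these data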;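 also: peak over basal fluorescence ratio from a 100 s FLIPR kinetic read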
Target sequence (P30559 whole entry, looked up): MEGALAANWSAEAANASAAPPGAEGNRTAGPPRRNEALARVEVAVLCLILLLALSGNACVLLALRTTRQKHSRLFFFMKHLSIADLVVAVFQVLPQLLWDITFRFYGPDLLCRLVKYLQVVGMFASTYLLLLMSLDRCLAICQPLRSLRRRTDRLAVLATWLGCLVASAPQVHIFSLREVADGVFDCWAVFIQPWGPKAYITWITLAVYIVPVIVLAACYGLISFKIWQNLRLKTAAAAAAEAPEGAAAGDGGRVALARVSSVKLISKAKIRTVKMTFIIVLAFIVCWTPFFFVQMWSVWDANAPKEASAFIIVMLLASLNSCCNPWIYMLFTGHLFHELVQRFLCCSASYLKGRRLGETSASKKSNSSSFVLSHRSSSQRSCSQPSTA
OXTR potentiator: human OXTR potentiators, primary screen, fluorescence, CHO-OTR cells, Fluo-8 calcium; Fluo-8 calcium fluorescence, potentiator mode; 0% = oxytocin EC15, 100% = EC100; AID 2445, 2010; activation, % at 3 µM; hit rate 0.061% among 320,000;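 active = activation above that plate's cutoff, the mean activation of tested compounds plus 3 SD, cut at about 6.6% in these data, passing the limit was not always enough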
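Assay system: CHO cell line stably expressing human OTR | Also added: Oxytocin at about EC15, sub-maximal agonist stimulus | Times: Compound 6 min at room temperature before oxytocin, 100 s read | Measured by: Fluo-8 intracellular calcium fluorescence, ex 470-495, em 515-575 nm | Controls: EC15 oxytocin alone as 0%, 75 nM oxytocin as 100%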
TRPML3 ag: human TRPML3 channel agonists, primary screen, cell-based, HEK293 TRPML3-YFP, Fluo-8 calcium fluorescence, 3 µM | Mucolipin-3 (Homo sapiens), Q8TDD5 | 100% = the carbachol control signal | activation, % at 3 µM | hit rate 0.29% among 220,000 | AID 1448, 2008;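 active = activation above its plate's cutoff, the mean activation of the plate's test wells plus 3 SD, cut at about 12% in these data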
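Material: HEK293 cells stably carrying human TRPML3-YFP; compound dosing: single dose, 3 µM final nominal compound, 0.3% DMSO final; incubation: 1-h 37 °C dye load, 5-s basal, 120-s post-compound reads; technique: Fluo-8 intracellular calcium fluorescence, excitation 470-495 nm, emission 515-575 nm; read-out basis: percent activation from peak-to-basal fluorescence ratio, scaled between DMSO and carbachol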
zfTRPN1 agonist: zebrafish TRPN1 channel agonists, primary screen, cell-based, HEK293, calcium fluorescence; transient receptor potential cation channel N1 (TRPN1/NompC), Danio rerio; HEK293 zebrafish TRPN1-YFP, Fluo-8 calcium fluorescence; 100% = response to 87 µM carbachol; activation, % at 3 µM; hit rate 0.18% among 220,000; AID 1424, 2008;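 active = activation above its plate's cutoff, the mean activation of test wells on that plate plus 3 SD, cut at about 19% in these data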
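Assay system: Zebrafish TRPN1-YFP in HEK293 cells | Incubation: Dye loading 1 h at 37 °C, then 30 min room temperature | Measured by: Kinetic Fluo-8 fluorescence, ex 470-495, em 515-575 nm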
OXTR ag confirm: human OXTR agonists, confirmation, fluorescence, CHO-OTR cells, triplicate; hit rate 20% among 390; Fluo-8 calcium fluorescence, agonist; activation, % at 3 µM; shares compounds with OXTR agonist;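 active = mean activation above about 20% derived from the earlier single-dose screen, limit read from the data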;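 also: peak over minimum fluorescence ratio per well during a 100 second FLIPR read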
V1aR counter 3x: V1a receptor agonists, calcium signal, counter-screen for OXTR agonist project, triplicate, fluorescence, CHO-V1R cells; shares compounds with OXTR agonist; Fluo-8 calcium fluorescence; activation, % at 3 µM; hit rate 10% among 390;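 active = mean activation over triplicate exceeds the hit threshold set in the earlier primary screen, cut at about 20% in these data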;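 also: peak over basal fluorescence ratio within a 100 second read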
Large screens that a line does not name were inactive (follow-up assays come after a bar, where shown). In the library only some 0.85% were active in any assay of this set; here they are far more common.

CSc1cccc(NS(=O)(=O)c2ccc3c(c2)CCN3C(C)=O)c1	OXTR agonist 20 (no result: TRPML3 ag, zfTRPN1 agonist) | OXTR ag confirm inactive | V1aR counter 3x inactive
O=C(c1ccc(S(=O)(=O)Nc2ccc(F)cc2)cc1)N1CCN(c2ccccn2)CC1	OXTR agonist 21 | OXTR ag confirm inactive | V1aR counter 3x inactive
COc1ccc(CC(=O)Nc2ccc(S(=O)(=O)N3CCCC3)cc2)c(OC)c1	none (no result: TRPML3 ag, zfTRPN1 agonist)
O=C(O)c1ccc(N/N=C/c2cn(Cc3ccc(F)cc3)c3ccccc23)cc1	OXTR agonist 21 | OXTR ag confirm inactive | V1aR counter 3x inactive
O=C1C[C@@H]2c3c(cccc3CN1Cc1ccc(F)cc1)C[C@@H](O)[C@H]2O	none (no result: TRPML3 ag, zfTRPN1 agonist)
CC(=O)Nc1ccc(S(=O)(=O)NCCc2cn3nc(C)c(C)nc3n2)cc1	none (no result: TRPML3 ag, zfTRPN1 agonist)
Cn1c(N)c(C(=O)COC(=O)C2Cc3ccccc3CN2S(C)(=O)=O)c(=O)n(C)c1=O (configuration not stated)	none (no result: V1aR counter, OXTR agonist, OXTR potentiator, TRPML3 ag, zfTRPN1 agonist)
N#CCCn1nc(-c2ccc(Cl)cc2)cc1Nc1ccccc1NC(=O)C(F)(F)F	OXTR agonist 24 | OXTR ag confirm inactive | V1aR counter 3x inactive
Nc1[nH]c(=O)[nH]c(=O)c1N=Cc1ccccc1	none (no result: V1aR counter, OXTR agonist, OXTR potentiator, TRPML3 ag, zfTRPN1 agonist)
Cc1onc(-c2ccccc2)c1C(=O)NC(=S)NNC(=O)c1ccc(O)cc1O	none
Cc1cc(C(c2ccc(O)cc2)c2cc(C)c(O)cc2C)c(C)cc1O	CRFR2-BP ag 69, OXTR agonist 41 (no result: TRPML3 ag, zfTRPN1 agonist) | OXTR ag confirm 40 | V1aR counter 3x 26
COC(=O)c1sc(NC(=S)NC(=O)c2ccccc2C)nc1C	CRFR2-BP ag 56, OXTR agonist 28 | OXTR ag confirm 33 | V1aR counter 3x 39
Cc1cc(C)c(NC(=O)CN(C)C(=O)CCN2C(=O)C3CCCCC3C2=O)c(C)c1 (configuration not stated)	none (no result: V1aR counter, OXTR agonist, OXTR potentiator, TRPML3 ag, zfTRPN1 agonist)
Cc1nc(SCC(=O)Nc2c(C)nn(C)c2C)c2cnn(-c3ccccc3)c2n1	OXTR agonist 23 | OXTR ag confirm inactive | V1aR counter 3x inactive
COc1ccccc1-c1ccc(/C=C2/C=C(C)OC2=O)o1	none
COc1ccc(/C=C2\SC(=S)N(CC3CCCO3)C2=O)cc1 (configuration not stated)	none
COc1cccc(NS(=O)(=O)c2ccc3c(c2)CCN3C(C)=O)c1	OXTR agonist 20 (no result: TRPML3 ag, zfTRPN1 agonist) | OXTR ag confirm inactive | V1aR counter 3x inactive
Nc1cc(=O)[nH]c(SCc2ccc(Cl)cc2Cl)n1	OXTR agonist 22 (no result: TRPML3 ag, zfTRPN1 agonist) | OXTR ag confirm inactive | V1aR counter 3x inactive
CCC/C(C#Cc1cc(OC)cc(OC)c1)=C1/c2ccccc2C(=O)N1c1ccccc1	none (no result: TRPML3 ag, zfTRPN1 agonist)
Cn1cc(-c2ccccc2C(N)=O)c(=O)c2cc(Cl)ccc21	none
O=c1c2ccccc2ncn1-c1ccc(Cl)cc1[N+](=O)[O-]	none
CC(C)(C)CC(C)(C)NCC(O)COc1ccc2c(c1)CCC2 (configuration not stated)	OXTR agonist 21 | OXTR ag confirm inactive | V1aR counter 3x inactive
CCOc1ccc(C(C(=O)NC2CCCC2)N(Cc2ccccc2)C(=O)c2nsc(Cl)c2Cl)cc1 (configuration not stated)	none
CC(O)CNCc1ccc(-c2ccccc2)cc1 (configuration not stated)	none
CN(Cc1ccccn1)C(=O)C1CCC(=O)N(Cc2cccc(C(F)(F)F)c2)C1 (configuration not stated)	none (no result: TRPML3 ag, zfTRPN1 agonist)
O=C(O)c1cccc(NC(=O)c2cn(-c3ccccc3)nc2-c2cc3ccccc3o2)c1	OXTR agonist 20 | OXTR ag confirm inactive | V1aR counter 3x inactive
CC(C)(CNC(=O)c1ccc(S(=O)(=O)Nc2ccc(Cl)cc2)cc1)N1CCOCC1	OXTR agonist 21 (no result: TRPML3 ag, zfTRPN1 agonist) | OXTR ag confirm inactive | V1aR counter 3x inactive
COc1ccc(NS(=O)(=O)c2ccc(C(=O)N3CCN(c4ccc(F)cc4)CC3)cc2)cc1	OXTR agonist 22 (no result: TRPML3 ag, zfTRPN1 agonist) | OXTR ag confirm inactive | V1aR counter 3x inactive
CCOc1ccc(NS(=O)(=O)c2ccc(C(=O)NCC(C)(C)N3CCOCC3)cc2)cc1	none (no result: TRPML3 ag, zfTRPN1 agonist)
CCCCN(CCCC)c1ccc(C(=O)c2ccccc2C(=O)O)c(O)c1	OXTR agonist 34 | OXTR ag confirm inactive | V1aR counter 3x inactive
O=C(Nc1ccc(Br)cc1)C1CCCN(C2=NS(=O)(=O)c3ccccc32)C1 (configuration not stated)	none (no result: TRPML3 ag, zfTRPN1 agonist)
CC(NCc1ccc(-c2ccccc2)cc1)C(O)c1ccccc1 (configuration not stated)	OXTR agonist 23 | OXTR ag confirm inactive | V1aR counter 3x inactive
CC(=O)Nc1ccc(S(=O)(=O)Oc2ccc(N3C(=O)C4CCCCC4C3=O)cc2)cc1 (configuration not stated)	OXTR agonist 24 | OXTR ag confirm inactive | V1aR counter 3x inactive
Brc1ccc(CN2CCN(Cc3c[nH]c4ccccc34)CC2)cc1	OXTR agonist 20 (no result: TRPML3 ag, zfTRPN1 agonist) | OXTR ag confirm inactive | V1aR counter 3x inactive
CCCOc1ccc(-c2nn(-c3ccccc3)cc2/C=C2\SC(=S)N(C3CCS(=O)(=O)C3)C2=O)cc1 (configuration not stated)	none
O=C(c1ccc(NS(=O)(=O)c2ccc(F)cc2)cc1)N1CCCCC1	none (no result: TRPML3 ag, zfTRPN1 agonist)
O=C(CNC(=O)C1CCCCC1)NNC(=O)c1ccccc1Br	none (no result: TRPML3 ag, zfTRPN1 agonist)
CCOc1cc(CNCCO)cc(Br)c1OCc1ccc(Cl)cc1Cl	OXTR agonist 21 | OXTR ag confirm inactive | V1aR counter 3x inactive
O=c1c2ccccc2ncn1-c1ccc([N+](=O)[O-])cc1[N+](=O)[O-]	OXTR agonist 21 (no result: TRPML3 ag, zfTRPN1 agonist) | OXTR ag confirm inactive | V1aR counter 3x inactive
NC(=S)NN=Cc1cc(-c2cccc(N)c2)ccn1	none (no result: V1aR counter, OXTR agonist, OXTR potentiator, TRPML3 ag, zfTRPN1 agonist)

Assay outcomes (PubChem BioAssay)
